According to publication PMC11219355 (Heliyon, 2024):

Key:
[1] = test system: Cutibacterium acnes (DMST 14916); test: Antibacterial growth inhibition; type: cell-based; settings: C. acnes; antibiotic 500 μg/mL; 37 °C, 18–22 h, OD600
In short: (§1)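 Inocula: C. acnes grown anaerobically in Schaedler broth at 37 °C for 72 h and adjusted to OD600 0.1. S. aureus and MRSA single colonies grown in nutrient broth at 37 °C for 18 h and adjusted to OD600 0.001. Suspensions were mixed 1:1 with peptide (1000 μg/mL) or ampicillin/clindamycin (500 μg/mL) solutions. Untreated culture served as 0 % inhibition. Three repeats, mean ± SD.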

[2] = test system: Staphylococcus aureus (ATCC 25923); test: Antibacterial growth inhibition; type: cell-based; settings: S. aureus; antibiotic 500 μg/mL; 37 °C, 18–22 h, OD600
In short: as §1

[3] = test system: methicillin-resistant Staphylococcus aureus (MRSA) (DMST 20646); test: Antibacterial growth inhibition; type: cell-based; settings: antibiotic 500 μg/mL, 37 °C, 18–22 h, OD600
In short: as §1

[4] = test system: C. acnes, S. aureus and MRSA; test: Antibacterial growth inhibition, stated as one range over the three strains; type: cell-based, Cutibacterium acnes; Staphylococcus aureus; settings: peptide 1000 μg/mL
In short: as §1

RAW 264.7 cells = test: RAW 264.7 cytotoxicity assay; type: cell-based, Murine; settings: RAW 264.7, MTT, peptide 1000 μg/mL, 24 h
In short: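 Murine macrophages were grown in DMEM plus 10 % heat-inactivated FBS and 1 % antibiotic-antimycotic (37 °C, 5 % CO2) and seeded overnight at 2 × 10⁴ cells/well. Peptide was added at 1000 μg/mL final for 24 h. MTT was added at 0.5 mg/mL final in fresh medium for 30 min. Formazan was dissolved in DMSO and read at OD570. Viability was expressed versus untreated cells. Three repeats, mean ± SD.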

## CC1(C)S[C@@H]2[C@H](NC(=O)[C@H](N)c3ccccc3)C(=O)N2[C@H]1C(=O)O [ampicillin]
[1]
  growth inhibition: 92.92%
[2]
  growth inhibition: 97.85%
[3]
  growth inhibition: 100.00%

## CCC[C@@H]1C[C@@H](C(=O)N[C@@H]([C@H]2O[C@H](SC)[C@H](O)[C@@H](O)[C@H]2O)[C@H](C)Cl)N(C)C1 [clindamycin]
[1]
  growth inhibition: 100.00%
[2]
  growth inhibition: 96.35%
[3]
  growth inhibition: 51.86%

## IIDVKMLS [IS8]
[4]
  relative antibacterial potency among the 8 peptides, in words: least potent peptide

## RKLLEGEE [RE8]
RAW 264.7 cells
  reduction in cell viability: ~15%
